Data on 44 molecules can be found in ChEMBL document CHEMBL4177719, “Synthesis and evaluation of biaryl derivatives for structural characterization of selective monoamine oxidase B inhibitors toward Parkinson's disease therapy” (Bioorg Med Chem, 2018).

For assay [1], the target named is T1, Amine oxidase [flavin-containing] B (Homo sapiens, UniProt P27338).
T1 sequence (P27338 whole entry): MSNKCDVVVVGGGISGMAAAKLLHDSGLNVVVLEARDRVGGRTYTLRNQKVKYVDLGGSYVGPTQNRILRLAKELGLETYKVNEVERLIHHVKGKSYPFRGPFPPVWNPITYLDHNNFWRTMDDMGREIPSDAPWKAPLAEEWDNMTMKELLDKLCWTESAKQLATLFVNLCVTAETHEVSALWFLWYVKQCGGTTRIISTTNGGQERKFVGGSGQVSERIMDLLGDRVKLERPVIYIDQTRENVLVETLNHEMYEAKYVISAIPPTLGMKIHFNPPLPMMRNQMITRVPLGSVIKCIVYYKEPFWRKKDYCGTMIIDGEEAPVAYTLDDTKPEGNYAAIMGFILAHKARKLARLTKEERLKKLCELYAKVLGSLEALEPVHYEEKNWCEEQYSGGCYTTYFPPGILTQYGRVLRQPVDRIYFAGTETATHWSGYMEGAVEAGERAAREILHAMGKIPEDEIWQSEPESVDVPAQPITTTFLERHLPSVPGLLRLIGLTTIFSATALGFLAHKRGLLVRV
Description: Inhibition of recombinant human MAO-B using benzylamine as substrate preincubated for 15 mins followed by substrate addition measured after 20 mins by amplex red reagent based spectrophotometric assay.

In assay [2] the target is T2, Amine oxidase [flavin-containing] A (Homo sapiens, UniProt P21397).
T2 sequence (P21397 whole entry): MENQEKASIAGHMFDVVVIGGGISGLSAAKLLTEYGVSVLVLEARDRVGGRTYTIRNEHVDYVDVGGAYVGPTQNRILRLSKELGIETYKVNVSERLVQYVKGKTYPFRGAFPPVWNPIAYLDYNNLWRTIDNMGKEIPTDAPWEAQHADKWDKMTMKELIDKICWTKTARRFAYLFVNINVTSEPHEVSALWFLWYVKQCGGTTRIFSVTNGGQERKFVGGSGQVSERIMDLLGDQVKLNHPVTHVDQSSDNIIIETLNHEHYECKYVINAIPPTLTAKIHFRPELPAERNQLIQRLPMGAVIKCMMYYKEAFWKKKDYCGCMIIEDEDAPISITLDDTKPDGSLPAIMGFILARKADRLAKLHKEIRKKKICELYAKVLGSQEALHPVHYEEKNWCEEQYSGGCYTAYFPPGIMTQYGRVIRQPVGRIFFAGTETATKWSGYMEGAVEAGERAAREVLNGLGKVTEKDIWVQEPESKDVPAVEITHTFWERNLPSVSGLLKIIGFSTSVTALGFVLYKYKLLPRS
Description: Inhibition of recombinant human MAO-A using p-tyramine as substrate preincubated for 15 mins followed by substrate addition measured after 20 mins by amplex red reagent based spectrophotometric assay. In a few lines:
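Recombinant human MAO-A with compounds at final 10⁻⁵–10 µM, preincubated 15 min at 37 °C in 50 mM sodium phosphate, pH 7.4. Reaction started by adding 200 µM Amplex Red, 2 U/mL horseradish peroxidase and 2 mM p-tyramine. IC50 came from dose-response curves in quadruplicate, as mean ± S.E.M.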

For another assay, the species on record is Homo sapiens. Description: Selectivity index, ratio of IC50 for recombinant human MAO-A to IC50 for recombinant human MAO-B.

What is called IC50 is the midpoint of a concentration-inhibition curve. For `Nc1ccc(OCc2cccc(F)c2)cc1`, the concentration for half-maximal inhibition (IC50) in assay [1] is 2480 nM; in assay [2], more than 100000 nM. For the same molecule, in the assay listed under Homo sapiens, the Ratio IC50 was more than 40.

With `NCCc1ccc(-c2ccc(Cl)cc2)cc1`, the IC50 is 625 nM in assay [1] and more than 10000 nM in assay [2]. Moreover, in the assay filed under Homo sapiens, the Ratio IC50 is more than 16.

Take `NCCc1ccc(-c2ccc(F)cc2)cc1`: the half-maximal inhibitory concentration (IC50) was 6810 nM in assay [1] and more than 10000 nM in assay [2]. Moreover, the Ratio IC50 in the assay listed under Homo sapiens is more than 1.5.

As for `NC(=O)c1ccc(OCc2ccc(F)cc2)cc1`, the IC50 is 271 nM in assay [1] and more than 100000 nM in assay [2]. Besides, in the assay filed under Homo sapiens, the Ratio IC50 was more than 360.

Consider `COc1cccc(COc2ccc(CCN)cc2)c1`, for which the IC50 in assay [1] was 305 nM; in assay [2], more than 10000 nM. Further, in the assay listed under Homo sapiens, the Ratio IC50 was more than 33.

Regarding `NCc1ccc(OCc2cccc(F)c2)cc1`, the IC50 in assay [1] was 926 nM; in assay [2], more than 100000 nM. Besides, the Ratio IC50 in the assay filed under Homo sapiens is more than 100.

`NCCc1ccc(OCc2cccc(C(F)(F)F)c2)cc1`: the values for the IC50 in assay [1] and in assay [2] were 110 nM and more than 100000 nM, respectively. Moreover, in the assay filed under Homo sapiens, the Ratio IC50 was more than 900.

Turning to `NC(=O)c1ccc(OCc2ccccc2F)cc1`, the IC50 was 1050 nM in assay [1] and more than 100000 nM in assay [2]. The Ratio IC50 in the assay filed under Homo sapiens is more than 95.

For the molecule `NCc1ccc(OCc2cccc(C(F)(F)F)c2)cc1`, the IC50 was 387 nM in assay [1] and more than 100000 nM in assay [2]. Also, the Ratio IC50 in the assay filed under Homo sapiens was more than 250.

As for `Nc1ccc(OCc2cccc(C(F)(F)F)c2)cc1`, the concentration for half-maximal inhibition (IC50) in assay [1] is 1510 nM; in assay [2], more than 100000 nM. Moreover, the Ratio IC50 in the assay listed under Homo sapiens is more than 66.

With `Nc1ccc(OCc2ccccc2C(F)(F)F)cc1`, the IC50 was more than 10000 nM in assay [1] and more than 100000 nM in assay [2].

`NCc1ccc(OCc2ccccc2)cc1`: the IC50 in assay [1] was 3230 nM; in assay [2], more than 100000 nM. Also, the Ratio IC50 in the assay listed under Homo sapiens is more than 31.

For `NC(=O)c1ccc(OCc2cccc(F)c2)cc1`, the values for the IC50 in assay [1] and in assay [2] were 1550 nM and more than 100000 nM, respectively. Moreover, the Ratio IC50 in the assay listed under Homo sapiens was more than 65.

On to `NCc1ccc(OCc2ccccc2C(F)(F)F)cc1`, for which the IC50 was 3150 nM in assay [1] and more than 100000 nM in assay [2]. For the same molecule, the Ratio IC50 in the assay listed under Homo sapiens is more than 32.

Turning to `NCc1ccc(OCc2ccc(F)cc2)cc1`, the IC50 in assay [1] was 452 nM; in assay [2], more than 100000 nM. The Ratio IC50 in the assay listed under Homo sapiens is more than 220.

As for `CC(=O)N[C@H]1CC(=O)N(c2ccc(OCc3cccc(F)c3)cc2)C1` [SEMBRAGILINE], the half-maximal inhibitory concentration (IC50) in assay [1] came to 16 nM.

As to `Nc1ccc(OCc2ccc(C(F)(F)F)cc2)cc1`, the IC50 is 402 nM in assay [1] and more than 100000 nM in assay [2]. In addition, the Ratio IC50 in the assay filed under Homo sapiens was more than 240.

On to `Nc1ccc(OCc2ccccc2F)cc1`, for which the IC50 in assay [1] is more than 10000 nM; in assay [2], more than 30000 nM.

As to `NCCc1ccc(OCc2cccc(F)c2)cc1`, the IC50 was 193 nM in assay [1] and more than 100000 nM in assay [2]. Also, the Ratio IC50 in the assay listed under Homo sapiens is more than 510.

With `NCCc1ccc(OCc2ccc(F)cc2)cc1`, the IC50 was 109 nM in assay [1] and more than 100000 nM in assay [2]. The Ratio IC50 in the assay listed under Homo sapiens was more than 910.

Consider `COc1ccc(CN[C@@H](C)C(N)=O)cc1`, for which the IC50 in assay [1] and in assay [2] was more than 10000 nM each time.

In the case of `COc1ccc(-c2ccc(CCN)cc2)cc1`, the half-maximal inhibitory concentration (IC50) is 5760 nM in assay [1] and more than 10000 nM in assay [2]. In addition, in the assay filed under Homo sapiens, the Ratio IC50 is more than 1.7.

As for `COc1ccc(COc2ccc(CN)cc2)cc1`, the IC50 in assay [1] is 283 nM; in assay [2], more than 100000 nM. Further, in the assay listed under Homo sapiens, the Ratio IC50 is more than 350.

Regarding `COc1cccc(-c2ccc(CCN)cc2)c1`, the values for the IC50 in assay [1] and in assay [2] were 5000 nM and more than 10000 nM, respectively. Besides, the Ratio IC50 in the assay filed under Homo sapiens was more than 1.9.

Consider `NC(=O)c1ccc(OCc2cccc(C(F)(F)F)c2)cc1`, for which the figures for the IC50 in assay [1] and in assay [2] were 1110 nM and more than 100000 nM, respectively. The Ratio IC50 in the assay filed under Homo sapiens was more than 90.

Turning to `NCCc1ccc(-c2cccc(F)c2)cc1`, the IC50 in assay [1] and in assay [2] was more than 10000 nM in each case.

As for `NCCc1ccc(-c2ccccc2F)cc1`, the concentration for half-maximal inhibition (IC50) in assay [1] and in assay [2] was more than 10000 nM each time.

Turning to `NC(=O)c1ccc(OCc2ccccc2C(F)(F)F)cc1`, the IC50 in assay [1] is 2020 nM; in assay [2], more than 100000 nM. For the same molecule, the Ratio IC50 in the assay filed under Homo sapiens was more than 49.

On to `NCCc1ccc(-c2ccc(C(F)(F)F)cc2)cc1`, for which the results for the IC50 in assay [1] and in assay [2] were 41 nM and more than 10000 nM, respectively. The Ratio IC50 in the assay filed under Homo sapiens was more than 240.

Consider `NCCc1ccc(-c2cccc(Cl)c2)cc1`, for which the figures for the IC50 in assay [1] and in assay [2] were 2110 nM and more than 10000 nM, respectively. The Ratio IC50 in the assay filed under Homo sapiens is more than 4.7.

With `NCCc1ccc(OCc2ccccc2C(F)(F)F)cc1`, the IC50 in assay [1] was 1800 nM; in assay [2] it was more than 100000 nM. Further, in the assay listed under Homo sapiens, the Ratio IC50 is more than 55.

`NCc1ccc(OCc2ccccc2F)cc1`: the figures for the IC50 in assay [1] and in assay [2] were 1460 nM and more than 100000 nM, respectively. Also, in the assay listed under Homo sapiens, the Ratio IC50 is more than 68.

`NCCc1ccc(OCc2ccccc2F)cc1`: the figures for the half-inhibitory concentration (IC50) in assay [1] and in assay [2] were 396 nM and more than 10000 nM, respectively. For the same molecule, the Ratio IC50 in the assay listed under Homo sapiens was more than 25.

As to `NCCc1ccc(-c2ccccc2Cl)cc1`, the IC50 is 8340 nM in assay [1] and more than 10000 nM in assay [2]. In addition, the Ratio IC50 in the assay filed under Homo sapiens is more than 1.2.

Regarding `NCCc1ccc(OCc2ccc(Cl)cc2)cc1`, the IC50 in assay [1] was 59 nM; in assay [2], more than 100000 nM. For the same molecule, the Ratio IC50 in the assay filed under Homo sapiens was more than 1600.

As to `NCCc1ccc(OCc2ccccc2Cl)cc1`, the IC50 was 2850 nM in assay [1] and more than 10000 nM in assay [2]. In addition, the Ratio IC50 in the assay listed under Homo sapiens is more than 3.5.

With `NCc1ccc(OCc2cccc(Cl)c2)cc1`, the IC50 in assay [1] is 257 nM; in assay [2] it was more than 100000 nM. Further, the Ratio IC50 in the assay listed under Homo sapiens was more than 380.

`COc1cccc(COc2ccc(CN)cc2)c1`: the IC50 in assay [1] is 175 nM; in assay [2], more than 30000 nM. The Ratio IC50 in the assay listed under Homo sapiens is more than 170.

Turning to `NCCc1ccc(-c2cccc(C(F)(F)F)c2)cc1`, the results for the half-inhibitory concentration (IC50) in assay [1] and in assay [2] were 1570 nM and more than 10000 nM, respectively. Moreover, the Ratio IC50 in the assay filed under Homo sapiens was more than 6.4.

As for `Nc1ccc(OCc2ccc(F)cc2)cc1`, the IC50 in assay [1] was 3320 nM; in assay [2], more than 100000 nM. Moreover, the Ratio IC50 in the assay filed under Homo sapiens is more than 30.

With `NCc1ccc(OCc2ccc(C(F)(F)F)cc2)cc1`, the IC50 in assay [1] was 136 nM; in assay [2], more than 100000 nM. The Ratio IC50 in the assay filed under Homo sapiens was more than 730.

For the molecule `NCc1ccc(OCc2ccc(Cl)cc2)cc1`, the IC50 in assay [1] is 440 nM; in assay [2], more than 30000 nM. The Ratio IC50 in the assay filed under Homo sapiens was more than 68.

On to `NCCc1ccc(OCc2cccc(Cl)c2)cc1`, for which the IC50 in assay [1] was 62 nM; in assay [2], more than 100000 nM. For the same molecule, in the assay filed under Homo sapiens, the Ratio IC50 is more than 1600.

As for `NC(=O)c1ccc(OCc2ccc(C(F)(F)F)cc2)cc1`, the 50% inhibitory concentration (IC50) was 642 nM in assay [1] and more than 100000 nM in assay [2]. Also, the Ratio IC50 in the assay filed under Homo sapiens is more than 150.
